How the values were obtained:
[1] = target: Serine/threonine-protein kinase ATR (Homo sapiens) (UniProt Q13535); test: Inhibition of human recombinant ATR at 40 nM related to control ULK1
In short: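 Radiometric activity assays in a panel of 327 human recombinant kinases, each run in duplicate at one inhibitor concentration. Activity remaining is expressed as percent of vehicle control, and percent inhibition is calculated as 100% minus percent activity remaining.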

[2] = target: Serine/threonine-protein kinase N1 (Homo sapiens) (UniProt Q16512); test: Inhibition of human recombinant PKN1 at 40 nM related to control ULK1
[3] = target: T1, Muscle, skeletal receptor tyrosine-protein kinase (Homo sapiens) (UniProt O15146); test: Inhibition of human recombinant MUSK at 40 nM related to control ULK1
T1 sequence (whole entry): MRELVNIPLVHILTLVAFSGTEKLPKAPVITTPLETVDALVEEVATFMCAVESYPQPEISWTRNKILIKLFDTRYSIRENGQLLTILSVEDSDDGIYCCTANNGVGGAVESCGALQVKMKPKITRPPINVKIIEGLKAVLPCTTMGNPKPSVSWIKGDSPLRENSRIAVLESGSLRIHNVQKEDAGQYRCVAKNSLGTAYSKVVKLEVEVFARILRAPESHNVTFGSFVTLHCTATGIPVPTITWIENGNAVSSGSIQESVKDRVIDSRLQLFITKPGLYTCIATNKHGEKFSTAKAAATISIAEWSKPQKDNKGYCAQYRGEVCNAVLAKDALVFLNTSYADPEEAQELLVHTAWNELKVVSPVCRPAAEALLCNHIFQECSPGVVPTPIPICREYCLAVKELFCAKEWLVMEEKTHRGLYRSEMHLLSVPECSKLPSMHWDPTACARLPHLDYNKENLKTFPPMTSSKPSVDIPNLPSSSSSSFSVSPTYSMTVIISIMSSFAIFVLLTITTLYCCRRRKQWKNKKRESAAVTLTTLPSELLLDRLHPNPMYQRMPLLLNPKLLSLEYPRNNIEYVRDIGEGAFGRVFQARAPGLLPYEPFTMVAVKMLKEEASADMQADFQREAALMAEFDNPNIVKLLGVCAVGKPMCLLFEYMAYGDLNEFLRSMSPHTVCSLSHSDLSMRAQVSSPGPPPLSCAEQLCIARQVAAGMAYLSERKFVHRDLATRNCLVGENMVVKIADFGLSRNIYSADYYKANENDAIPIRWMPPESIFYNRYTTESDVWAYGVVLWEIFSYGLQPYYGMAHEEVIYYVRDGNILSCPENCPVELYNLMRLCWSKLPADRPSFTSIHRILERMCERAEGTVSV

[4] = target: BDNF/NT-3 growth factors receptor (Homo sapiens) (UniProt Q16620); test: Inhibition of human recombinant TRKB at 40 nM related to control ULK1
[5] = target: Serine/threonine-protein kinase pim-2 (Homo sapiens) (UniProt Q9P1W9); test: Inhibition of human recombinant PIM2 at 500 nM related to control ULK1
[6] = target: T2, Homeodomain-interacting protein kinase 4 (Homo sapiens) (UniProt Q8NE63); test: Inhibition of human recombinant HIPK4 at 15 nM related to control ULK1
T2 sequence (whole entry): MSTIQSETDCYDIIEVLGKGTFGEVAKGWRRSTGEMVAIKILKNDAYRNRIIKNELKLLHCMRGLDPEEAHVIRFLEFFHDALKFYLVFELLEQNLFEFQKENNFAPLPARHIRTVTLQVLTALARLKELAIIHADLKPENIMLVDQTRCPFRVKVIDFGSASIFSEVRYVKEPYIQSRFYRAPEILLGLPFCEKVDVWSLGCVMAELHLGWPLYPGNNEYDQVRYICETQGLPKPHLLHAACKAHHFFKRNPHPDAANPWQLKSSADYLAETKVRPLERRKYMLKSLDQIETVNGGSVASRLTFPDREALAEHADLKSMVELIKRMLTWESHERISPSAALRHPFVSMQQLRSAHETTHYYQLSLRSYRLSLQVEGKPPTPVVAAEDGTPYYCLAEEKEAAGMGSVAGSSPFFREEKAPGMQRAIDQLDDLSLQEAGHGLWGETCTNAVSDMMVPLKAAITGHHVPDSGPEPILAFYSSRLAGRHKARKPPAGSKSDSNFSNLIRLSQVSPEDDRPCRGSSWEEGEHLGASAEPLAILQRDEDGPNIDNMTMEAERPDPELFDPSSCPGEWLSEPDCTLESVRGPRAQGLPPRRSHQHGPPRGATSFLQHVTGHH

[7] = target: T3, MAP/microtubule affinity-regulating kinase 4 (Homo sapiens) (UniProt Q96L34); test: Inhibition of human recombinant MARK4 at 15 nM related to control ULK1
T3 sequence (whole entry): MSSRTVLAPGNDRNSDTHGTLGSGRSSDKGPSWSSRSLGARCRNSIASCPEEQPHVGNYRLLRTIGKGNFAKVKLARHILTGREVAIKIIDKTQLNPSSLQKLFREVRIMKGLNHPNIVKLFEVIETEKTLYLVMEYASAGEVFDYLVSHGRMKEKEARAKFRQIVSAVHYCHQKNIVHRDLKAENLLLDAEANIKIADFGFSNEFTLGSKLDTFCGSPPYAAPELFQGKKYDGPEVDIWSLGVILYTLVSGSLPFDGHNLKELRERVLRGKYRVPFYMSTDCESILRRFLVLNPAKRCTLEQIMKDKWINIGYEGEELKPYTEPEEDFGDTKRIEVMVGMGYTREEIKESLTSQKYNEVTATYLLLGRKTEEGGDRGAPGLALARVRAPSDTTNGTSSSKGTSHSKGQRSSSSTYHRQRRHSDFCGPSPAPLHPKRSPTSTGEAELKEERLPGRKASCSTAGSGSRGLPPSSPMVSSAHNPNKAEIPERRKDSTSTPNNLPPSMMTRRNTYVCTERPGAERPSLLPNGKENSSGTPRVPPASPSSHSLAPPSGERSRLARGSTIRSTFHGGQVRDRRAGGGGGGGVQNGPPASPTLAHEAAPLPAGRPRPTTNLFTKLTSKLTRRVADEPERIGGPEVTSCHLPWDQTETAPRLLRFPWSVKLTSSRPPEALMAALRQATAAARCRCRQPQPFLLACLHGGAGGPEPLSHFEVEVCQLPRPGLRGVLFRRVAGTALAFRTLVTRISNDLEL

Chain of BDNF/NT-3 growth factors receptor (Homo sapiens) (Q16620 32-822 limits assumed): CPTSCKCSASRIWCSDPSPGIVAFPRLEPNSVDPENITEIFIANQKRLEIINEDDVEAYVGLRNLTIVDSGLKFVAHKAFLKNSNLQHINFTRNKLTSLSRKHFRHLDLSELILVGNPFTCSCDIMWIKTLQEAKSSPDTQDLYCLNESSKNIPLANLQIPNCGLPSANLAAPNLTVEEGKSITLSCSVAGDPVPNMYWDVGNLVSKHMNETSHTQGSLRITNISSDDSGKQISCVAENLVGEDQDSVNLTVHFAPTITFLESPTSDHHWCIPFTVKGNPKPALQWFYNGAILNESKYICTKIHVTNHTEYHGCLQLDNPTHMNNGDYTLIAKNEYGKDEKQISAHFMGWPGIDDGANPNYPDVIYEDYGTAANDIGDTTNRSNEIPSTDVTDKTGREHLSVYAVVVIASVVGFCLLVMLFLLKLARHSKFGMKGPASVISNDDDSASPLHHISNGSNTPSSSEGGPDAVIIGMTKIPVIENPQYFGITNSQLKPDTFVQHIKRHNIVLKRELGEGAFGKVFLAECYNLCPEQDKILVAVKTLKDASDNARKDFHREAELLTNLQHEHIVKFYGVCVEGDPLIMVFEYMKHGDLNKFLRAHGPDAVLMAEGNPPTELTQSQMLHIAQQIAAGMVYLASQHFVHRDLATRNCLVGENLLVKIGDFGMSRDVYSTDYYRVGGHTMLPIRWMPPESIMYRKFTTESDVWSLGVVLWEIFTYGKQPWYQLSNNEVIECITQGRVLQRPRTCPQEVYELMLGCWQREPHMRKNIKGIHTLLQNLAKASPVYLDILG
Chain of Serine/threonine-protein kinase N1 (Homo sapiens) (Q16512 2-942 limits assumed): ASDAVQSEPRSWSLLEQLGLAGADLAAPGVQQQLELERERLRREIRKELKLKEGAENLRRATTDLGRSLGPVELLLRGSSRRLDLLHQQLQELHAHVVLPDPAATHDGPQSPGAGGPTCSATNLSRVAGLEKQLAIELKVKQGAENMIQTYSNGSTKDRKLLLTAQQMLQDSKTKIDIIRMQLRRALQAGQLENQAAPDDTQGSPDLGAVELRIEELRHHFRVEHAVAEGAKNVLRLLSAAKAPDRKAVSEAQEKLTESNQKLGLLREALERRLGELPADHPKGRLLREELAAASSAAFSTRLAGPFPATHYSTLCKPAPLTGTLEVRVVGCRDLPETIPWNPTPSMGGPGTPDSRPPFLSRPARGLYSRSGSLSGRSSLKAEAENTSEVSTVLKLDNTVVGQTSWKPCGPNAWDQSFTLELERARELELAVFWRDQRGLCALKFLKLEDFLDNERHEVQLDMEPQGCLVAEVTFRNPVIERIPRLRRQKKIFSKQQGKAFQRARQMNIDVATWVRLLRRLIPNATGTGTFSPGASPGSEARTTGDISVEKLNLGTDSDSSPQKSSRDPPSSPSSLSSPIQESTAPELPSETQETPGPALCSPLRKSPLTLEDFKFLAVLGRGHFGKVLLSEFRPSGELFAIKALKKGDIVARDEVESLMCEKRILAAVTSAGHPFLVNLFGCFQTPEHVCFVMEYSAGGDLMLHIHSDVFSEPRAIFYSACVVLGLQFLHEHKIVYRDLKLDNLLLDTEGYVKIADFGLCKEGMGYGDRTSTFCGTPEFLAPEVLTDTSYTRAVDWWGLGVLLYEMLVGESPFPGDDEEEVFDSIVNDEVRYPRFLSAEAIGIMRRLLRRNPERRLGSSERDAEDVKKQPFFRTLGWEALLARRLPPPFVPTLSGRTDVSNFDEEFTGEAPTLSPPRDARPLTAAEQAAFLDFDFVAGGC
Chain of Serine/threonine-protein kinase pim-2 (Homo sapiens) (Q9P1W9 whole entry, looked up): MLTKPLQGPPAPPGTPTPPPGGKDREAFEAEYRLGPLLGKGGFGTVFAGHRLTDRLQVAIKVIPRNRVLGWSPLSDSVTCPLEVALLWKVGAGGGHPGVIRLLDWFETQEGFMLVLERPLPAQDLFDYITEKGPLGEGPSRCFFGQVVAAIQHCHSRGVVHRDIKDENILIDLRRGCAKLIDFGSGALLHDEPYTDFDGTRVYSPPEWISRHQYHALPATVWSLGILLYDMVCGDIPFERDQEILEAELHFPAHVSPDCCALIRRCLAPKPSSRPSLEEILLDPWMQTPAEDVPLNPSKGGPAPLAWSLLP
Chain of Serine/threonine-protein kinase ATR (Homo sapiens) (Q13535 whole entry, looked up): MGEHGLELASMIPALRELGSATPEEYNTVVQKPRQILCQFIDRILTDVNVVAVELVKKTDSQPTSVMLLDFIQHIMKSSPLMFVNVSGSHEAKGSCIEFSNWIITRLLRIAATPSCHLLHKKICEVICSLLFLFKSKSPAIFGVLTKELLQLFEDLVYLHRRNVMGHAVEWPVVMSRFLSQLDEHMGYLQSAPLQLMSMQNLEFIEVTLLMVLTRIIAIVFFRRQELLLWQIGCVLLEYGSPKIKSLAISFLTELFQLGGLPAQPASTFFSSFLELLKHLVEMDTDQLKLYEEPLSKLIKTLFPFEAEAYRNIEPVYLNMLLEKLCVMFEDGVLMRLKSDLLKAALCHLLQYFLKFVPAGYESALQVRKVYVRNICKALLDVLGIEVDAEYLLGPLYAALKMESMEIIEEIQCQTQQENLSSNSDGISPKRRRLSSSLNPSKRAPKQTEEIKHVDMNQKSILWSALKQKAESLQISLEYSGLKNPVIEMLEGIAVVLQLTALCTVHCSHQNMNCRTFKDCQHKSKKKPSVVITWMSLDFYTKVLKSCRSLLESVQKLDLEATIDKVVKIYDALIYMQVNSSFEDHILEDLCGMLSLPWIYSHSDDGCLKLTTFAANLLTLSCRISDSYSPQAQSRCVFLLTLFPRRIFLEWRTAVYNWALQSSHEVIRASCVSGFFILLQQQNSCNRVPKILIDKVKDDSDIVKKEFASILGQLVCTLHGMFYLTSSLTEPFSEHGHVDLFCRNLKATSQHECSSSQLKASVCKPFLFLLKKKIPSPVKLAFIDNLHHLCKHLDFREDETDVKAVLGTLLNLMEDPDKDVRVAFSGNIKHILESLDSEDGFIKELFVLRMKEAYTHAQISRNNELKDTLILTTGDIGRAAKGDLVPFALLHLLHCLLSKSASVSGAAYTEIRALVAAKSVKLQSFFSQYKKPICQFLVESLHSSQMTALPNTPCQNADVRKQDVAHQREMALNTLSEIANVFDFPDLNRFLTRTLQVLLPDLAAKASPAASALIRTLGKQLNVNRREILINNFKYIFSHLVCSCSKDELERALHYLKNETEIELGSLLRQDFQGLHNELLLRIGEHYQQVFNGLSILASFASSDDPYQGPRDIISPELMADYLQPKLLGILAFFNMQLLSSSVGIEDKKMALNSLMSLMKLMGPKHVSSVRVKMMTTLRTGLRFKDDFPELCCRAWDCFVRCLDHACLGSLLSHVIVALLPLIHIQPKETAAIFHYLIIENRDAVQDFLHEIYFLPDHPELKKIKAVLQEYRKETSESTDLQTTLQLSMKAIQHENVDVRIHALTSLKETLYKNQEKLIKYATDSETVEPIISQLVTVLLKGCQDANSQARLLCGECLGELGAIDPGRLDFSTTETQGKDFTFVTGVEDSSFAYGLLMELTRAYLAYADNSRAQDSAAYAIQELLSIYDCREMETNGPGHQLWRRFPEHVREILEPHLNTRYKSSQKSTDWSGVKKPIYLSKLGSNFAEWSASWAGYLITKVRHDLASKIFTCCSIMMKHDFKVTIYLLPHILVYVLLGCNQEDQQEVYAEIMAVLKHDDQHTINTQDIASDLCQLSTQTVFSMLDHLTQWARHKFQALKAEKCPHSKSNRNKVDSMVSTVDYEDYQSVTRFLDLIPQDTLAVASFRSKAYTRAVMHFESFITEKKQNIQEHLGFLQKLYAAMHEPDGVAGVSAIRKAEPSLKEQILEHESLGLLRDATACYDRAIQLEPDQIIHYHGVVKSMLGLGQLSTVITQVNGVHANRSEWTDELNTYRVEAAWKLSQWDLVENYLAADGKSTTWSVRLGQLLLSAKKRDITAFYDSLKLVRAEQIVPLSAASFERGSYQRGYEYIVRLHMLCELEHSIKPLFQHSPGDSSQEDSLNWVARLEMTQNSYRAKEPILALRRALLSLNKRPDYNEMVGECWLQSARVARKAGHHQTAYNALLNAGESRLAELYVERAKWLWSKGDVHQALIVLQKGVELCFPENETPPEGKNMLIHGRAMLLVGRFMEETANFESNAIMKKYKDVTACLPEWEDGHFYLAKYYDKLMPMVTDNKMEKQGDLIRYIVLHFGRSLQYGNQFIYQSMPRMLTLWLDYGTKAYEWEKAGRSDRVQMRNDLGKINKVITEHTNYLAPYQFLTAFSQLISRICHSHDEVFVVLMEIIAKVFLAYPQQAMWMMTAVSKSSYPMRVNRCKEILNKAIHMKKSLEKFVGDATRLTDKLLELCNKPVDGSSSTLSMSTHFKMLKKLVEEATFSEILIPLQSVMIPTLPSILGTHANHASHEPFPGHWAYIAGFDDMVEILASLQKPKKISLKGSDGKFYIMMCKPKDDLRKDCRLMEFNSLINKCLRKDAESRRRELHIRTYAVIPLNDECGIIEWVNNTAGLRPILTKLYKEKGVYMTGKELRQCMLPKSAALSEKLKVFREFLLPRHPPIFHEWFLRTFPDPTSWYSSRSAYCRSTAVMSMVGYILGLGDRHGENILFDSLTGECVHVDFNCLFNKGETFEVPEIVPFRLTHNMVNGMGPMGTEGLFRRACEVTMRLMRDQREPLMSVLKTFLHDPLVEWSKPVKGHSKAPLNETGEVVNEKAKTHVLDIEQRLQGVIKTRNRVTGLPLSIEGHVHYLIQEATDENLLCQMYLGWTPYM

`O=C(N[C@@H](C1CC1)C(F)(F)F)c1cc(-c2cnn3cc(-c4ccc(F)cc4)cnc23)cs1` gave a fold change (FC) [1] of 0, a fold change (FC) [2] of 0 and a fold change (FC) [3] of 0.18. The fold change (FC) [4] was 0.26.

`CNC(=O)c1ccccc1Oc1nc(Nc2cc(OC)c(OC)c(OC)c2)ncc1Br` gave a fold change (FC) [5] of 0.03.

In the case of `CC(C)[C@H](NC(=O)c1cc(-c2cnn3cc(-c4ccc(OCCN5CCCCC5)cc4)cnc23)cs1)C(F)(F)F`, the fold change (FC) [6] was 0 and the fold change (FC) [7] was 0.48.

— ChEMBL document CHEMBL5653631, “A Potent and Selective ULK1 Inhibitor Suppresses Autophagy and Sensitizes Cancer Cells to Nutrient Stress” (iScience, 2018)
